Laboratory results reported in paper PMC7032195 (Asian Journal of Pharmaceutical Sciences, 2018).
Where two headings read alike, the source gives them in different places.

Columns and labels:
MCF-7 cells = assay: MTT assay of DTX, RES and their combinations at different mass ratios; format: cell-based; conditions: Homo sapiens
Outline: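 MCF-7 cells seeded at 6000 cells/well 12 h before dosing, then exposed to each test compound alone (0–50.0 or 0–100.0 µg/ml) or as 1:1 combinations (2.5+2.5 to 50+50 µg/ml); DMEM vehicle control. After two days, OD read at 490 nm. Six replicate wells per condition, at least three independent repeats. Combination index calculated for 2:1, 1:1 and 1:2 mass ratios.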

[1] = Pharmacokinetics after intravenous injection in rats; format: in vivo, Sprague-Dawley rats; conditions: i.v., 10 mg/kg
Outline: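 Male Sprague-Dawley rats (~200 g), n = 3, received ethanol solutions or co-loaded mPEG-PDLA micelles i.v. at 10 mg/kg. Orbital plexus blood was drawn into heparin tubes at 0.083–12 h. Plasma was separated at 5000 rpm for 10 min and stored at −20 °C. Carbamazepine was the internal standard, with methyl tert-butyl ether extraction. UV detection was at 228 or 306 nm. Parameters are mean ± SD.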

[2] = MCF7, read-out: IC50 in MCF-7 cells

IC50 (MCF-7 cells; MCF7, read-out: IC50 (µg/ml) DTX) [µg/mL] | IC50 (MCF-7 cells; [2]) [µg/mL] | V ([1]; analyte DTX) [L/kg] | IC50 (MCF-7 cells; MCF7, read-out: IC50 (µg/ml) RES) [µg/mL] | V ([1]; analyte RES) [L/kg] | Structure (SMILES)
10.4 ± 0.43 | 10.4 | 3.79 ± 0.83 |  |  | CC(=O)O[C@@]12CO[C@@H]1C[C@H](O)[C@@]1(C)C(=O)[C@H](O)C3=C(C)[C@@H](OC(=O)[C@H](O)[C@@H](NC(=O)OC(C)(C)C)c4ccccc4)C[C@@](O)([C@@H](OC(=O)c4ccccc4)[C@H]21)C3(C)C [DTX, docetaxel]
 | 23 |  | 23 ± 0.54 | 3.45 ± 2.93 | Oc1ccc(/C=C/c2cc(O)cc(O)c2)cc1 [RES, resveratrol]
